pIC50: −log10 of the molar value. One block for each compound: values may come before it.
Assays:
[1] = target: Protein kinase C alpha type (Homo sapiens, UniProt P17252); experiment: Inhibition of protein kinase C alpha
[2] = Inhibition of PI3k-gamma
[3] = target: Proto-oncogene tyrosine-protein kinase Src (Homo sapiens, UniProt P12931); experiment: Inhibition of c-SRC tyrosine kinase
[4] = Inhibition of p56 lck tyrosine kinase
[5] = target: Tyrosine-protein kinase Blk (Homo sapiens, UniProt P51451); experiment: Inhibition of BLK; Range is 5-10
[6] = target: Serine/threonine-protein kinase Sgk1 (Homo sapiens, UniProt O00141); experiment: Inhibition of SGK; Range is 5-10
Sequence of Serine/threonine-protein kinase Sgk1 (O00141 whole entry): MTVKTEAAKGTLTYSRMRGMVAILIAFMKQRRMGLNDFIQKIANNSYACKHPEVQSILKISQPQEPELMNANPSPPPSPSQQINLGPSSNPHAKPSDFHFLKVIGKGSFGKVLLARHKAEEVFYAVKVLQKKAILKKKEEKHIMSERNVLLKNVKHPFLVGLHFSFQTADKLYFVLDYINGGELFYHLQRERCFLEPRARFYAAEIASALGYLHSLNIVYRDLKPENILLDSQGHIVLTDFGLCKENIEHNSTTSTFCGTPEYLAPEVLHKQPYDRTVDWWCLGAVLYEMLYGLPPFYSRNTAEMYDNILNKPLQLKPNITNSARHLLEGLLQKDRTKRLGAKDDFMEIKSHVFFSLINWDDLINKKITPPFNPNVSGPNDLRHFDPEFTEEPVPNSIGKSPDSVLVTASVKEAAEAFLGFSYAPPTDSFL

[7] = target: Dual specificity mitogen-activated protein kinase kinase 6 (Homo sapiens, UniProt P52564); experiment: Inhibition of Mitogen activated protein kinase 6; Range is 5-10
Sequence of Dual specificity mitogen-activated protein kinase kinase 6 (P52564 whole entry): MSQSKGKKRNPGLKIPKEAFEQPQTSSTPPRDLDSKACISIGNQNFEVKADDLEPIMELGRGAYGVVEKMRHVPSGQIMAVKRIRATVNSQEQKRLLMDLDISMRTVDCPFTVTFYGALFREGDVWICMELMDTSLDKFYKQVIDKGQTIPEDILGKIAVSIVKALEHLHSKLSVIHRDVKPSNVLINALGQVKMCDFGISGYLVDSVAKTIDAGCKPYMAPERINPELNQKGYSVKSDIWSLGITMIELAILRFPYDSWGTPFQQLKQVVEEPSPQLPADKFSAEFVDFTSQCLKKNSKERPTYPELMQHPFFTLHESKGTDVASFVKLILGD

[8] = target: Dual specificity mitogen-activated protein kinase kinase 7 (Homo sapiens, UniProt O14733); experiment: Inhibition of mitogen activated protein kinase kinase 7 beta
[9] = target: MAP kinase-activated protein kinase 5 (Homo sapiens, UniProt Q8IW41); experiment: Inhibition of protein kinase PRAK
[10] = target: RAC-alpha serine/threonine-protein kinase (Homo sapiens, UniProt P31749); experiment: Inhibition of AKT kinase
[11] = target: Serine/threonine-protein kinase Chk1 (Homo sapiens, UniProt O14757); experiment: Inhibition of CHK1 kinase
Sequence of Serine/threonine-protein kinase Chk1 (O14757 whole entry): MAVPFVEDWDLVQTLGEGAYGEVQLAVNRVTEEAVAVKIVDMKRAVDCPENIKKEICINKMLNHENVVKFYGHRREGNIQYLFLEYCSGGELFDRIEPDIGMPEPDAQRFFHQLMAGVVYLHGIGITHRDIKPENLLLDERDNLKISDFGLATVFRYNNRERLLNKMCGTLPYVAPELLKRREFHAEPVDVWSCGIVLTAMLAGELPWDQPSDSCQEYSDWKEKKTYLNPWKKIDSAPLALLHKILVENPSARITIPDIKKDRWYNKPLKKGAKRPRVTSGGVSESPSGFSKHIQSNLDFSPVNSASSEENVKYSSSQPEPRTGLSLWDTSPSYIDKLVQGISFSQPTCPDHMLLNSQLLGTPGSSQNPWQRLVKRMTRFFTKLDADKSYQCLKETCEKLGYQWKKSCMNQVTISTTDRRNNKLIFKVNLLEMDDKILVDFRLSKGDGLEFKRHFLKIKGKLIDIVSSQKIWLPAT

[12] = target: Mitogen-activated protein kinase 3 (Homo sapiens, UniProt P27361); experiment: Inhibition of ERK1 kinase
Sequence of Mitogen-activated protein kinase 3 (P27361 whole entry): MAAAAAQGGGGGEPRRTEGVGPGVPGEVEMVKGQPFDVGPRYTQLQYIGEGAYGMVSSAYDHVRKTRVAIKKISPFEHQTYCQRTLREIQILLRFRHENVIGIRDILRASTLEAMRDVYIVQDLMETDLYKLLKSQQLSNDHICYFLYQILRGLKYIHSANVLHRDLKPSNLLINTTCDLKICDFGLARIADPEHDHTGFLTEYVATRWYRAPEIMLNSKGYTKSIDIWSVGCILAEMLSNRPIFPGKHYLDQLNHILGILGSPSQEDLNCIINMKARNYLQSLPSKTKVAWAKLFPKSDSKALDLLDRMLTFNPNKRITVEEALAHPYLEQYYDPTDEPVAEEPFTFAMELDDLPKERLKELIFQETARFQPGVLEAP

[13] = target: Inhibitor of nuclear factor kappa-B kinase subunit beta (Homo sapiens, UniProt O14920); experiment: Inhibition of IKKB kinase
[14] = target: 3-phosphoinositide-dependent protein kinase 1 (Homo sapiens, UniProt O15530); experiment: Inhibitory concentration against PDK 1
[15] = target: Dual specificity mitogen-activated protein kinase kinase 4 (Homo sapiens, UniProt P45985); experiment: Inhibition of Mitogen activated protein kinase kinase 4
[16] = target: Dual specificity mitogen-activated protein kinase kinase 1 (Homo sapiens, UniProt Q02750); experiment: Inhibition of mitogen activated protein kinase kinase 1 (MEK1)
Sequence of Dual specificity mitogen-activated protein kinase kinase 1 (Q02750 whole entry): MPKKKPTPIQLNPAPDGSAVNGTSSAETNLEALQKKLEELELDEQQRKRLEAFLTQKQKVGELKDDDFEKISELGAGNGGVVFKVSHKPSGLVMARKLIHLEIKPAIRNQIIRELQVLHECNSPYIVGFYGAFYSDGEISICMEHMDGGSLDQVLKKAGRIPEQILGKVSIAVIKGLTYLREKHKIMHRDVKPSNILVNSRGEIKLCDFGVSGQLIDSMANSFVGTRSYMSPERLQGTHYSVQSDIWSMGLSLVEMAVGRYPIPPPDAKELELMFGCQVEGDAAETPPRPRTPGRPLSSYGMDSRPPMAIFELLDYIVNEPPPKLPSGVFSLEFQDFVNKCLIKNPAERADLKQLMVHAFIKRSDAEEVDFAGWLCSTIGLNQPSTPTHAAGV

[17] = target: Cyclin-dependent kinase 2/cyclin A (Homo sapiens, UniProt P24941); experiment: Inhibition of CDK2/cyclin A; format: protein-complex assay
[18] = target: Mitogen-activated protein kinase 8 (Homo sapiens, UniProt P45983); experiment: Inhibition of c-Jun N-Terminal kinase 1
Sequence of Mitogen-activated protein kinase 8 (P45983 whole entry): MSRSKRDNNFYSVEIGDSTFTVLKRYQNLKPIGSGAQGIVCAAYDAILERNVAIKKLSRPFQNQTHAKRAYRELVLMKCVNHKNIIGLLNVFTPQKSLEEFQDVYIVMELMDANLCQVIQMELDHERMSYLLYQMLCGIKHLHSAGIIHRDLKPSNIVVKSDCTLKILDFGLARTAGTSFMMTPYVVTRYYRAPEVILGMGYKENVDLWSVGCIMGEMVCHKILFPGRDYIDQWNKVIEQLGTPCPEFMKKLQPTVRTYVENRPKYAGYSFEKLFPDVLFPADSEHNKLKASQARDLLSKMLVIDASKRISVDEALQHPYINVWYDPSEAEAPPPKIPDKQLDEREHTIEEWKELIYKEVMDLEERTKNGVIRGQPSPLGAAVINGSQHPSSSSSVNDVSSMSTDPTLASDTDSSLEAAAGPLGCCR

[19] = target: Mitogen-activated protein kinase 9 (Homo sapiens, UniProt P45984); experiment: Inhibitory concentration against c-Jun N-Terminal kinase 2
[20] = target: RAF proto-oncogene serine/threonine-protein kinase (Homo sapiens, UniProt P04049); experiment: Inhibition of RAF proto-oncogene serine/threonine protein kinase
Sequence of RAF proto-oncogene serine/threonine-protein kinase (P04049 whole entry): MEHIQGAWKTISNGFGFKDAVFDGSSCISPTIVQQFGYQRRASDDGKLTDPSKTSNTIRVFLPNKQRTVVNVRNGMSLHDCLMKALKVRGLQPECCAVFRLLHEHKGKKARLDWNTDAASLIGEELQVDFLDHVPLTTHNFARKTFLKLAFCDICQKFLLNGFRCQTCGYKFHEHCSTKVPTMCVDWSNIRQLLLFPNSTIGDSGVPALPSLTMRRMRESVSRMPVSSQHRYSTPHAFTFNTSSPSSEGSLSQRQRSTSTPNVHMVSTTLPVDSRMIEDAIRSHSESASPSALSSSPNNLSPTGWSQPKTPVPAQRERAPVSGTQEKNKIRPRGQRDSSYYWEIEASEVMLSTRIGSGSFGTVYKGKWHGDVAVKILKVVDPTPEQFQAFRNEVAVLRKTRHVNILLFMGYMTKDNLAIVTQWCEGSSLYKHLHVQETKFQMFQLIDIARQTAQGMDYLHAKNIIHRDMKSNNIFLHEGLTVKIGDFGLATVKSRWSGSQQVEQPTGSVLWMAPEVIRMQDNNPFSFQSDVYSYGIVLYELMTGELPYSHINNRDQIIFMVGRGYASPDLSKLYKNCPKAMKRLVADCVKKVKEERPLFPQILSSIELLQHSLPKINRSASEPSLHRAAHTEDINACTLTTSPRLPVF

[21] = target: Ribosomal protein S6 kinase alpha-5 (Homo sapiens, UniProt O75582); experiment: Inhibition of MSK-1 kinase; Range is 5-10
[22] = target: Rho-associated protein kinase 2 (Homo sapiens, UniProt O75116); experiment: Inhibition of protein kinase ROCK2; Range is 5-10
Mus musculus = experiment: Dose administered orally to decrease TNF alpha plasma level in mice; format: functional; conditions: po
Summary of the method: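 Groups of six mice. LPS endotoxin (O111:B4, 0.3 mg/kg) given i.p. 15 min later. Plasma TNF-α measured by ELISA in heparinized blood collected by decapitation. Data given as mean ± SEM, analysed by one-way ANOVA with Dunnett's t-test.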

Jurkat = experiment: Ability to inhibit IL-2 production induced with phorbol-12, myristate-13 acetate and ionomycin in Jurkat T cell at the concentration of 10 uM; format: functional; conditions: Homo sapiens
Summary of the method: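 Jurkat human T cell leukemia cells in RPMI 1640 with 10% heat-inactivated FCS, plated at 2 × 10⁵ cells/well. Compounds added in 0.1% DMSO and preincubated 30 min at 37 °C. Cells then stimulated with PMA + ionomycin (0.1 and 1 µM final) for 24 h at 37 °C. IL-2 in the supernatant measured by sandwich ELISA against a recombinant human IL-2 standard.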

[23] = Oral bioavailability in rat; format: ADME, organism-based; conditions: in vivo, read-out: Bioavailabiility
[24] = target: MAP kinase-activated protein kinase 2 (Homo sapiens, UniProt P49137); experiment: Inhibition of MAP kinase-activated protein kinase 2
[25] = target: Ribosomal protein S6 kinase (P70S6K) (Homo sapiens, UniProt P23443+Q9UBS0); experiment: Inhibition of p70S6K; format: protein-complex assay
Sequence of Ribosomal protein S6 kinase (P70S6K) (Q9UBS0 whole entry): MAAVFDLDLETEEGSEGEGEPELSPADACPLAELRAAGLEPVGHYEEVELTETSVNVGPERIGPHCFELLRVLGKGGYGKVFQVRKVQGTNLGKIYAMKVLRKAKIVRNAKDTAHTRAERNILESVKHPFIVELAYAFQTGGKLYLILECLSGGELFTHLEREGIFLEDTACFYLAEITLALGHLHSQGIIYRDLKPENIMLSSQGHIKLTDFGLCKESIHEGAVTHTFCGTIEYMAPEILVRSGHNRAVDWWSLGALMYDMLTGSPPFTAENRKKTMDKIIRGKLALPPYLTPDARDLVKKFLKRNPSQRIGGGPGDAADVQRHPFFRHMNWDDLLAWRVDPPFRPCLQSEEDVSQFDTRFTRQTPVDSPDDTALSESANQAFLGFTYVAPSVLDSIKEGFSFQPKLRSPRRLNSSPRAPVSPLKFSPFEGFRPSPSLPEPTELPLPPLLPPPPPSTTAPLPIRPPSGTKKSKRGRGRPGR
Sequence of Ribosomal protein S6 kinase (P70S6K) (P23443 whole entry): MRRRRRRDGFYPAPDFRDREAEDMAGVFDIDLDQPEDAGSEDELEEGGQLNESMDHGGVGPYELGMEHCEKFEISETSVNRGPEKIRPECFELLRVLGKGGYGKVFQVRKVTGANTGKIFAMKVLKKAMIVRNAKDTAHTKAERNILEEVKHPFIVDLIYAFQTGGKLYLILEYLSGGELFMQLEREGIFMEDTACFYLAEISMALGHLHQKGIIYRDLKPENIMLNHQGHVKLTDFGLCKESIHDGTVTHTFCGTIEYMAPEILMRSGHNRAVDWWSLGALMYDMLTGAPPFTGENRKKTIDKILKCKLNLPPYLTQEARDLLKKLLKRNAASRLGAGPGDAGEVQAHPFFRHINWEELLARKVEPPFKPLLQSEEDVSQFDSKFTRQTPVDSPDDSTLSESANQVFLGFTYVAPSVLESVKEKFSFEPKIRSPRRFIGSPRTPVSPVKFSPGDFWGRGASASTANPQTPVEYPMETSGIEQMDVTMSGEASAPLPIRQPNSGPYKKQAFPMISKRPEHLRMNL

[26] = target: Mitogen-activated protein kinase 14 (Homo sapiens, UniProt Q16539); experiment: Inhibition of MAP kinase p38 alpha
Sequence of Mitogen-activated protein kinase 14 (Q16539 whole entry): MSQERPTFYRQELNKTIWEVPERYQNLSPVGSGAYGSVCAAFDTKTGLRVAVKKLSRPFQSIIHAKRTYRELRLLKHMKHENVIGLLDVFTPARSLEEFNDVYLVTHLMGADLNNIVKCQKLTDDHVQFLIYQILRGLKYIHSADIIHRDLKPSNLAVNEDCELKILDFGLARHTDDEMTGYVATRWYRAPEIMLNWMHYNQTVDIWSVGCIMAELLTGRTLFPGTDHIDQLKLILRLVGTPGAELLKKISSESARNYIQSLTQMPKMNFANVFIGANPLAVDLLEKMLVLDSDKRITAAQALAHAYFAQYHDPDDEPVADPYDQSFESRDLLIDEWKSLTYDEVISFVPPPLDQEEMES

[27] = target: Mitogen-activated protein kinase 10 (Rattus norvegicus, UniProt P49187); experiment: Inhibition of rat c-Jun N-terminal kinase 3
Sequence of Mitogen-activated protein kinase 10 (P49187 whole entry): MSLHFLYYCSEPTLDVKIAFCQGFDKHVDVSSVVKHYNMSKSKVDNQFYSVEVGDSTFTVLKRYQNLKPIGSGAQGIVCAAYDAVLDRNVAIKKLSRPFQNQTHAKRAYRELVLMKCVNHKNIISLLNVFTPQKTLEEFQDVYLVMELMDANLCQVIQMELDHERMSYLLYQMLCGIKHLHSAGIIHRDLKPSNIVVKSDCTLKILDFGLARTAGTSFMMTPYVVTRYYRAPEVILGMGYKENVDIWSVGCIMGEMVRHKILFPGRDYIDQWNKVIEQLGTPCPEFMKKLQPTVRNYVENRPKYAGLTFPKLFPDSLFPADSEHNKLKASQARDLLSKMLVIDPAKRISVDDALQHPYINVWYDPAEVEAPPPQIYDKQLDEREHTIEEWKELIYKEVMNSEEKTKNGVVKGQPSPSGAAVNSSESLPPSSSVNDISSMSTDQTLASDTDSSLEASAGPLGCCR

Compound: N#C/C(=C1/Nc2ccccc2S1)c1ccnc(NCCc2cccnc2)n1.O=C(O)C(F)(F)F.O=C(O)C(F)(F)F
pIC50 [1]: < 5.00
pIC50 [2]: < 5.00
pIC50 [3]: 5.96
pIC50 [4]: < 5.00
pIC50 [5]: 5.00
pIC50 [6]: 5.00
pIC50 [7]: 5.00
pIC50 [8]: < 5.00
pIC50 [9]: < 5.00
pIC50 [10]: < 5.00
pIC50 [11]: < 5.00
pIC50 [12]: < 5.00
pIC50 [13]: < 5.00
pIC50 [14]: < 5.00
pIC50 [15]: < 5.00
pIC50 [16]: < 5.00
pIC50 [17]: 5.85
pIC50 [18]: 6.82
pIC50 [19]: 6.66
pIC50 [20]: 5.92
pIC50 [21]: 5.00
pIC50 [22]: 5.00
ED50 (Mus musculus): 3 mg/kg
inhibition at 10 µM (Jurkat): 90%
bioavailability [23]: 38%
pIC50 [24]: < 5.00
pIC50 [25]: < 5.00
pIC50 [26]: 5.32

Compound: N#C/C(=C1/Nc2ccccc2S1)c1ccnc(N2CCOCC2)n1
pIC50 [27]: 5.54

Compound: N#C/C(=C1/Nc2ccccc2S1)c1ccnc(NCCc2cccc(F)c2)n1
pIC50 [27]: 5.74

Compound: N#C/C(=C1/Nc2ccccc2S1)c1ccnc(NCc2ccncc2)n1
pIC50 [27]: 6.47

Compound: CN1/C(=C(/C#N)c2ccnc(Cl)n2)Sc2ccccc21
pIC50 [27]: < 5.30

Compound: N#C/C(=C1/Nc2ccccc2S1)c1ccncn1
pIC50 [27]: < 5.30

Compound: N#CC(=C1Nc2ccccc2N1)c1nc(Cl)ncc1Br
pIC50 [27]: < 5.30

Compound: N#C/C(=C1/Nc2ccccc2S1)c1ccnc(NCCc2ccc([N+](=O)[O-])cc2)n1
pIC50 [27]: 6.22

Compound: CN(C)c1nccc(/C(C#N)=C2\Nc3ccccc3S2)n1
pIC50 [27]: 5.03

Compound: CCCN(CCC)c1nccc(/C(C#N)=C2\Nc3ccccc3S2)n1
pIC50 [27]: < 5.30

Compound: N#C/C(=C1/Nc2ccccc2S1)c1ccnc(NCc2cccnc2)n1
pIC50 [27]: 6.47
inhibition at 10 µM (Jurkat): 95%

Compound: N#C/C(=C1/Nc2ccccc2S1)c1ccnc(NCCc2ccc(F)cc2)n1
pIC50 [27]: < 5.30
inhibition at 10 µM (Jurkat): 0%

Compound: N#C/C(=C1/Nc2ccccc2S1)c1ccnc(NCCCN2CCOCC2)n1
pIC50 [27]: 6.39

Compound: Cc1cc(/C(C#N)=C2\Nc3ccccc3S2)nc(Cl)n1
pIC50 [27]: < 5.30

Compound: COC1CCN(c2nccc(/C(C#N)=C3\Nc4ccccc4S3)n2)CC1
pIC50 [27]: 5.14

Compound: CCCN(CCCNc1nccc(/C(C#N)=C2\Nc3ccccc3S2)n1)C(=O)CC
pIC50 [27]: 5.87

Compound: N#C/C(=C1/Nc2ccccc2S1)c1ccnc(NCCc2ccc(Br)cc2)n1
pIC50 [27]: < 5.30

Compound: CCO/C(O)=C(\c1ccnc(Cl)n1)c1nc2ccccc2s1
pIC50 [27]: < 5.30

Compound: N#C/C(=C1/Nc2ccccc2S1)c1ccnc(NCCc2ccc(Cl)c(Cl)c2)n1
pIC50 [27]: < 5.30

Compound: N#C/C(=C1/Nc2ccccc2S1)c1ccnc(N2CCNCC2)n1
pIC50 [27]: 5.18

Compound: N#C/C(=C1/Nc2cc(C(F)(F)F)ccc2S1)c1ccnc(Cl)n1
pIC50 [27]: 6.00

Compound: N#C/C(=C1/Nc2ccccc2S1)c1ccnc(NCCc2ccccc2F)n1
pIC50 [27]: 6.56
inhibition at 10 µM (Jurkat): 90%

Compound: N#C/C(=C1/Nc2ccccc2S1)c1ccnc(NCCc2ccc(S(N)(=O)=O)cc2)n1
pIC50 [27]: 7.39

Compound: N#C/C(=C1/Nc2ccccc2S1)c1ccnc(NCc2ccccc2)n1
pIC50 [27]: 5.19

Compound: N#C/C(=C1/Nc2ccccc2S1)c1ccnc(NCc2ccccn2)n1
pIC50 [27]: 6.19

Compound: CN1CCN(c2nccc(/C(C#N)=C3\Nc4ccccc4S3)n2)CC1
pIC50 [27]: 5.17

Compound: N#C/C(=C1/Nc2ccccc2S1)c1ccnc(NCCn2ccc3ccccc32)n1
pIC50 [27]: 6.34

Compound: CNCCCN(C)c1nccc(/C(C#N)=C2\Nc3ccccc3S2)n1
pIC50 [27]: 5.88

Compound: Cn1cncc1CCNc1nccc(/C(C#N)=C2\Nc3ccccc3S2)n1
inhibition at 10 µM (Jurkat): 100%

Compound: N#C/C(=C1/Nc2ccccc2S1)c1ccnc(NCCc2ccc(N)cc2)n1
pIC50 [27]: 7.10
inhibition at 10 µM (Jurkat): 80%

Compound: N#C/C(=C1/Nc2ccccc2S1)c1cccc(Cl)n1
pIC50 [27]: < 5.30

Compound: N#C/C(=C1/Nc2ccccc2S1)c1ccnc(NCCc2ccc(O)cc2)n1
pIC50 [27]: 5.46

Compound: CN1CCN(CCCNc2nccc(/C(C#N)=C3\Nc4ccccc4S3)n2)CC1
inhibition at 10 µM (Jurkat): 83%

Compound: N#C/C(=C1/Nc2ccccc2S1)c1ccnc(NCCc2cccc(Cl)c2)n1
pIC50 [27]: < 5.30

Compound: N#C/C(=C1/Nc2ccccc2S1)c1cc(Br)nc(Cl)n1
pIC50 [27]: 6.46

Continued, in another order:

pIC50 [27]: 6.40
Compound: N#C/C(=C1/Nc2ccccc2S1)c1ccnc(NCCn2cncn2)n1

pIC50 [27]: < 5.30
Compound: N#C/C(=C1/Nc2ccccc2S1)c1ccnc(NCc2nn[nH]n2)n1

pIC50 [27]: 6.83
Compound: N#C/C(=C1/Nc2ccccc2S1)c1ccnc(NCCCn2ccnc2)n1
inhibition at 10 µM (Jurkat): 31%

pIC50 [27]: < 5.30
Compound: Cc1ccc(CCNc2nccc(/C(C#N)=C3\Nc4ccccc4S3)n2)cc1

pIC50 [27]: 5.12
Compound: N#C/C(=C1/Nc2ccccc2S1)c1ccnc(N)n1

pIC50 [27]: 6.29
Compound: N#C/C(=C1/Nc2ccccc2S1)c1ccnc(NCCO)n1

pIC50 [27]: 5.78
Compound: CN(C)CCCNc1nccc(/C(C#N)=C2\Nc3ccccc3S2)n1

pIC50 [27]: 6.15
Compound: N#C/C(=C1/Nc2ccccc2S1)c1ccnc(NCCCN)n1

pIC50 [27]: 6.30
Compound: N#C/C(=C1/Nc2ccccc2S1)c1ccnc(NN)n1

pIC50 [27]: 6.09
Compound: COCCNc1nccc(/C(C#N)=C2\Nc3ccccc3S2)n1

pIC50 [27]: 6.18
Compound: N#C/C(=C1/Nc2ccccc2S1)c1ccnc(NCCCO)n1

pIC50 [27]: 7.10
Compound: N#C/C(=C1/Nc2ccccc2S1)c1ccnc(NCCc2c[nH]cn2)n1
inhibition at 10 µM (Jurkat): 80%

pIC50 [27]: 7.19
Compound: Cn1cnc(CCNc2nccc(/C(C#N)=C3\Nc4ccccc4S3)n2)c1

pIC50 [27]: 5.83
Compound: N#C/C(=C1/Nc2ccccc2S1)c1ccnc(NCCN)n1

pIC50 [27]: 6.60
Compound: N#C/C(=C1/Nc2ccccc2S1)c1ccnc(NCCc2ccccn2)n1
inhibition at 10 µM (Jurkat): 60%

pIC50 [27]: 6.60
Compound: N#C/C(=C1/Nc2ccccc2S1)c1ccnc(Cl)n1
inhibition at 10 µM (Jurkat): 90%

pIC50 [27]: 5.43
Compound: N#C/C(=C1/Nc2ccccc2S1)c1ccnc(NCCN2CCCCC2)n1

pIC50 [27]: 6.02
Compound: CNc1nccc(/C(C#N)=C2\Nc3ccccc3S2)n1

pIC50 [27]: 5.51
Compound: COc1ccc(CCNc2nccc(/C(C#N)=C3\Nc4ccccc4S3)n2)cc1

pIC50 [27]: 6.23
Compound: N#C/C(=C1/Nc2ccccc2S1)c1ccnc(NCCCn2cccn2)n1

pIC50 [27]: 6.12
Compound: N#C/C(=C1/Nc2ccccc2S1)c1ccnc(NCCN2CCOCC2)n1

pIC50 [27]: < 5.30
Compound: N#C/C(=C1/Nc2ccccc2S1)c1ccnc(NCCc2ccccc2)n1

pIC50 [27]: < 5.30
Compound: CCCNc1nccc(/C(C#N)=C2\Nc3ccccc3S2)n1

pIC50 [27]: 5.89
Compound: CN(C)CCNc1nccc(/C(C#N)=C2\Nc3ccccc3S2)n1

Source: ChEMBL document CHEMBL1140315, “Design and synthesis of the first generation of novel potent, selective, and in vivo active (benzothiazol-2-yl)acetonitrile inhibitors of the c-Jun N-terminal kinase” (J Med Chem, 2005)
